Source: PubChem BioAssay (several laboratories)
S100A4 MyoIIA: S100A4-myosin IIA interaction inhibition. P26447. S100A4/TAMRA-MyoIIA peptide fluorescence polarization. inhibition, % at 10.7 µM. 360,000 compounds, 0.14% hits. AID 652163;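 active = mean inhibition of at least 70% across replicates, with every replicate also reaching that level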
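Test system: S100A4 monomer protein; Medium: HEPES pH 7.2 with CaCl2, KCl, NaCl, DTT, Triton; Probe or stimulus: TAMRA-labelled myosin IIA heavy-chain peptide probe, 5 nM; Doses: one dose per compound; Times: polarization read 5 min after assay mix addition, stable 5–60 min; Benchmarks: neutral control DMSO, positive control TFP.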
CRFBP-R2 block: antagonists of CRF-binding protein/CRF-R2 receptor complex | AID 588475 | 350,000 compounds, 0.59% hits | inhibition, % at 11.8 µM | HEK293 CRF-R2/CRF-BP, CRF-induced calcium fluorescence;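 active = inhibition of the ligand-induced calcium signal above about 50% at the single tested concentration, limit read from the data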
PKA-R2B act: PKA-R2B complex activation; P22694+P31323; PKA-R2B holoenzyme dissociation, Cy5-IP20 fluorescence polarization; R2B truncated from residue 108, S112A mutant; 0% DMSO only, 100% 113 µM cGMP; activation, % at 11.4 µM; 340,000 compounds, 0.079% hits; AID 504700;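 active = activation above a cutoff set at the mean over all compounds plus 3 SD, cut at about 18% in these data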;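 also: higher means more holoenzyme dissociation and a rise in polarization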
Target sequence (P31323 whole entry, looked up, other chains not shown, the tested form may be a part): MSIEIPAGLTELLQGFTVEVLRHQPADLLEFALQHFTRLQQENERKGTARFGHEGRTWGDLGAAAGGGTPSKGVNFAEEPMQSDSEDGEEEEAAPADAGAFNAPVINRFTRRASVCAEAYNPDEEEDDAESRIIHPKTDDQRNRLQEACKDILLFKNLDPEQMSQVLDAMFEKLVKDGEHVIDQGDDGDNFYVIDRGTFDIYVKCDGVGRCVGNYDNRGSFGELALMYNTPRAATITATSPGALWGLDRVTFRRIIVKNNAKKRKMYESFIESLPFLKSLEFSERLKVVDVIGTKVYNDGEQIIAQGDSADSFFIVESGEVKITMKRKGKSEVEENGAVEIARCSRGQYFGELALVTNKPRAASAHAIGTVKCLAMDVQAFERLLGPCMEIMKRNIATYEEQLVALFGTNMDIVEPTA
SIRT5 block: sirtuin-5 (human) deacylase inhibition; 330,000 compounds, 1.1% hits; Q9NXA8; Purified SirT5, succinyl-peptide AMC, trypsin-coupled fluorescence; AID 652115; inhibition, % at 15 µM; in the data active = inhibition above about 15%
PKA-R1A activ: activates the PKA-R1A holoenzyme complex; activation, % at 11.4 µM; PKA-R1A dissociation, Cy5-IP20 fluorescence polarization; scaled: DMSO 0%, 113 µM cGMP 100%; 340,000 compounds, 0.083% hits;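 active = percent activation above the mean of all tested compounds plus 3 SD, cut at about 19% in these data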;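 also: higher means more PKAc released from R1A so a rise in polarization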
Starred values were filed as active, the others as inactive; / = no result shown; ! = not active in a repeat. The list is not random: actives were taken first. Their share in the collection is about 1.5%.

SMILES	S100A4 MyoIIA	CRFBP-R2 block	PKA-R2B act	SIRT5 block	PKA-R1A activ
CC(C)NC(=O)N(C)C[C@H]1Oc2ccc(NS(=O)(=O)c3ccc(Cl)cc3)cc2C(=O)N([C@H](C)CO)C[C@@H]1C	-23	/	/	-7	/
c1ccc2c(c1)OCCOCCOCCOCCOCCOc1ccccc1OCCOCCOCCO2	2	99*	-3	9	6
CN(C)CC#Cc1ccc([C@@H]2[C@@H](CO)N3C(=O)CN(C(=O)c4cccc(F)c4)C[C@@H]23)cc1	-43	/	/	22*	/
Cc1ccc(S(=O)(=O)Nc2ccc3c(c2)C(=O)N([C@@H](C)CO)C[C@H](C)[C@H](CN(C)S(=O)(=O)c2cccs2)OCCCC[C@@H](C)O3)cc1	-20	/	/	18*	/
CSCC[C@H](NC(=O)c1ccc(Cl)c([N+](=O)[O-])c1)c1nc2ccccc2[nH]1	/	18	-10	/	-9
CCNC(=O)C[C@H]1CC[C@H](NS(=O)(=O)c2ccc(F)cc2)[C@H](CO)O1	3	/	/	0	/
O=C(Nc1ccc(F)cc1)c1ccc(C(=O)N2CCOCC2)cc1	4	4	0	-4	-6
CO[C@@H]1CC[C@@H]2CCN(C)C(=O)[C@H](C)[C@H](OC)CN(C)C(=O)c3cc(C#N)ccc3OC[C@@H]1O2	-3	/	/	0	/
CN(C(=O)CCc1nnc(CCCCc2ccccc2)o1)C1CC(C)(C)NC(C)(C)C1	-5	3	5	27*	-4
NC(=S)N=Nc1c(O)n(CCCl)c2ccccc12	0	26	/	19*	/
Cc1cc(C)c2c(-n3cccc3)nn(C)c2n1	/	3	0	/	-6
Cc1cc2c(sc3ccccc32)c(C)n1	7	-1	2	-6	-2
COC(=O)[C@@H]1[C@@H](CO)[C@@H]2Cn3c(ccc(-c4cccc(C(=O)N(C)C)c4)c3=O)[C@@H]2N1C	8	/	/	2	/
Cc1c(CC(Cl)(Cl)Cl)c2c(n1O)CC(C)(C)CC2=O	8	74*	-3	-3	12
C[C@@H]1CN([C@@H](C)CO)C(=O)c2cc(-c3cccc(F)c3)cnc2O[C@H]1CN(C)C(=O)Nc1cc(F)ccc1F	3	/	/	23*	/
COc1ccc2c3c(n(C)c2c1)[C@@H](CO)N(C(=O)Nc1c(C)noc1C)CC31CCN(CC2CC2)CC1	1	/	/	-2	/
CO[C@H](CN(C)Cc1nccs1)[C@@H](C)CN([C@@H](C)CO)S(=O)(=O)c1ccc(C)cc1	-6	/	/	19*	/
CCOC(=O)C1=C(C)N=c2s/c(=C\c3ccc(OCC(=O)O)c(OC)c3)c(=O)n2C1c1ccc(OC)cc1 (stereo not drawn)	-5	-16	1	8	3
COc1cc(C=Nc2c(C)cc(C)cc2C)ccc1OC(C)=O	-3	51*	-12	5	-11
Cc1nnc(-c2ccc(Cl)cc2)nc1NCCN(C)C	6	-3	-10	18*	-5
CO[C@H]1CN(C)C(=O)c2ccc(NC(=O)Nc3ccccc3)cc2OC[C@H](C)NC[C@H]1C	21	/	/	1	/
O=C(C[C@@H]1CC[C@@H]2[C@H](COC[C@@H](O)CN2Cc2cccc(F)c2)O1)NCC1CCCCC1	-61	/	/	-4	/
O=C(O)/C=C/C(=O)Nc1ccc(Cc2ccc(NC(=O)/C=C/C(=O)O)cc2)cc1	-3	-12	-1	22*	6
CO[C@H]1CN(C)C(=O)c2ccc(NC(=O)NC(C)C)cc2OC[C@@H](C)N(C(=O)NC(C)C)C[C@H]1C	89*	/	/	0	/
CCn1c(Cc2ccccc2)n[nH]c1=S	1	-4	4	31*	5
SMILES	S100A4 MyoIIA	CRFBP-R2 block	PKA-R2B act	SIRT5 block	PKA-R1A activ
CCCN1C[C@H](C)[C@H](OC)CN(C)C(=O)c2cc(NC(=O)c3ccc(F)cc3)ccc2OC[C@H]1C	12	/	/	16*	/
Cc1noc(C)c1NC(=O)Nc1ccc2c(c1)C(=O)N([C@@H](C)CO)C[C@@H](C)[C@H](CN(C)C(=O)CCCN(C)C)OCCCC[C@@H](C)O2	26	/	/	5	/
O=C(NC(Cc1ccccc1)c1nc2ccccc2[nH]1)c1ccc(Cl)c([N+](=O)[O-])c1 (stereo not drawn)	3	76*	-9	-4	-6
COc1ccc(S(=O)(=O)N(C)C[C@H]2Oc3ccc(NC(=O)c4ccncc4)cc3CC(=O)N([C@@H](C)CO)C[C@@H]2C)cc1	6	/	/	-5	/
O=C(Cc1cccc(NC(=O)C2CCCN(C(=O)C3CCCC3)C2)c1)Nc1cccc(C(=O)N2CCOCC2)c1 (stereo not drawn)	3	-2	7	19*	-14
CN1c2ccc(C3=CCCCC3)cc2[C@@H]2[C@@H](CCN2C(=O)C2CC2)[C@H]1CO	118*	/	/	5	/
COc1ccc(-n2c(O)c(C=NC3CC3)c(=O)[nH]c2=O)cc1	/	-1	-13	/	-16
